Measured values as given in ChEMBL document CHEMBL1138744, “In vitro cytotoxic activities of 2-alkyl-4,6-diheteroalkyl-1,3,5-triazines: new molecules in anticancer research” (J Med Chem, 2004).

What was measured:
Type in all cases: functional, cell-based
[1] = test system: HCT-116; test: Cytotoxic activity of compound towards human cancer cell line HCT116 (colon cancer)
Method in brief: (§1)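 Compounds first passed a one-dose primary assay on three cell lines, then were tested on a 60-line human tumour panel. Dose–response curves gave growth-inhibition values (IG50, μM). For each compound, only the most sensitive of the 60 lines was reported.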

[2] = test system: C6; test: Cytotoxic activity of compound towards […] cell line after 48 hr of administration; conditions: Rattus norvegicus, C6, 48 h
[3] = test system: HL-60; test: Cytotoxic activity of compound towards human HL60 cell line after 72 hr of administration; conditions: HL-60, 72 h
[4] = Cytotoxic activity of compound towards human L1210 cell line after 72 hr of administration; a is No cytotoxic effect
[5] = test system: HL-60; test: Cytotoxic activity of compound towards human HL60 cell line after 48 hr of administration; conditions: HL-60, 48 h
[6] = test system: L1210; test: Cytotoxic activity of compound towards […] cell line after 48 hr of administration; NE= No effect
[7] = test system: C6; test: Cytotoxic activity of compound towards […] cell line after 72 hr of administration; conditions: Rattus norvegicus, C6, 72 h
[8] = test system: L1210; test: Cytotoxic activity of compound towards human L1210 cell line after 72 hr of administration; conditions: Mus musculus, L1210, 72 h
[9] = test system: L1210; test: Cytotoxic activity of compound towards human leukemia L1210 cell line after 48 hr of administration; conditions: Mus musculus, L1210, 48 h
[10] = test system: SR; test: Cytotoxic activity of compound towards human cancer cell line SR (leukemia); method in brief: as §1
[11] = test system: OVCAR-4; test: Cytotoxic activity of compound towards human cancer cell line OVCAR-4 (ovarian cancer); method in brief: as §1
[12] = test system: HOP-62; test: Cytotoxic activity of compound towards human cancer cell line HOP-62 (lung cancer); method in brief: as §1
[13] = test system: LOX IMVI; test: Cytotoxic activity of compound towards human cancer cell line LOX IMVI (melanoma); method in brief: as §1
[14] = test system: C6; test: Cytotoxic activity of compound towards […] cell line after 72 hr of administration; NE= No effect
[15] = test system: CAKI-1; test: Cytotoxic activity of compound towards human cancer cell line CAKI-1 (renal cancer); method in brief: as §1
[16] = test system: HL-60; test: Cytotoxic activity of compound towards human HL60 cell line after 72 hr of administration; NE= No effect
[17] = test system: HL-60; test: Cytotoxic activity of compound towards human HL60 cell line after 48 hr of administration; NE= No effect
[18] = test system: L1210; test: Cytotoxic activity of compound towards human L1210 cell line after 72 hr of administration; NE= No effect

SMILES	IC50 [2] [µM]	IC50 [3] [µM]	IC50 [5] [µM]	IC50 [7] [µM]	IC50 [8] [µM]	IC50 [9] [µM]	further results
COc1nc(C#CC2CCCCC2)nc(OC)n1	–	–	–	–	–	–	IC50 [1]: 0.4 µM
COc1ccc(Nc2nc(C#CC(C)(C)C)nc(Nc3ccc(OC)cc3)n2)cc1	> 10000	575	589	> 10000	–	–	IC50 [4]: No effect; IC50 [6]: Not Active
CC(C)c1nc(N2CCOCC2)nc(N2CCOCC2)n1	141	200	87.1	490	67.6	93.3	–
COc1ccc(Oc2nc(C#CC(C)(C)O)nc(Oc3ccc(OC)cc3)n2)cc1	> 10000	36.3	17	> 10000	14.1	11	IC50 [10]: 0.63 µM
COc1nc(C#CC2(O)CCCCC2)nc(OC)n1	–	–	–	–	–	–	IC50 [11]: 1.86 µM
CCC(O)C#Cc1nc(OC)nc(OC)n1 (stereo not given)	–	–	–	–	–	–	IC50 [12]: 4.9 µM
COc1nc(C#CCCCC#N)nc(OC)n1	–	–	–	–	–	–	GI50 [13]: 2.09 µM
COc1nc(C#CC(C)(C)C)nc(OC)n1	16.6	7.08	7.08	16.6	9.12	12	IC50 [10]: 5.25 µM
CC(C)(C)C#Cc1nc(N2CCOCC2)nc(N2CCOCC2)n1	6610	389	182	–	120	182	IC50 [14]: Not Active
CC[C@H](C)Cc1nc(N2CCOCC2)nc(N2CCOCC2)n1	575	141	219	240	57.5	141	–
C1CN(c2nc(N3CCOCC3)nc(N3CCOCC3)n2)CCO1	151	100	129	288	110	151	–
COc1nc(C#CC(C)(C)O)nc(OC)n1	16.2	15.1	15.8	15.1	12.9	14.1	–
COc1nc(OC)nc(OC)n1	–	339	302	–	–	–	–
COc1ccc(Oc2nc(Oc3ccc(OC)cc3)nc(Oc3ccc(OC)cc3)n2)cc1	–	52.5	70.8	–	–	–	–
COc1nc(OC)nc(-c2cccc(F)c2)n1	–	–	–	–	–	–	IC50 [15]: < 0.01 µM
CC(C)(C)C#Cc1nc(N(CCO)CCO)nc(N(CCO)CCO)n1	3390	–	–	–	–	–	IC50 [16]: Not Active; IC50 [6]: Not Active; IC50 [17]: Not Active; IC50 [18]: Not Active; IC50 [14]: Not Active
